ChEMBL document CHEMBL1833887, “Synthesis and evaluation of 7-substituted 4-aminoquinoline analogues for antimalarial activity” (J Med Chem, 2011)
In brackets after ≈: the same amount, converted by molar mass.

Experiments:
Plasmodium falciparum [1] = assay: Ratio of EC50 for chloroquine-resistant Plasmodium falciparum K1 infected in human erythrocytes to EC50 for chloroquine-sensitive Plasmodium falciparum 3D7 infected in human erythrocytes; format: functional
[2] = Solubility of the compound at pH 7.4 after 18 hrs by UV spectroscopic analysis; format: physicochemical; conditions: buffer
Outline: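 Kinetic solubility. A 10 mM stock is diluted 1:100 into PBS pH 7.4 and incubated 18 h at room temperature, then filtered; the filtrate is mixed 1:1 with 1-propanol. UV spectrum (250–500 nm) compared by AUC with a 1-propanol/PBS reference. Single experiment in triplicate.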

[3] = Dissociation constant, pKa of the compound; format: physicochemical
[4] = Ratio of EC50 for human HepG2 cells to EC50 for Plasmodium falciparum 3D7 infected in human erythrocytes
[5] = Ratio of EC50 for human HepG2 cells to EC50 for Plasmodium falciparum K1 infected in human erythrocytes
Plasmodium falciparum [6] = assay: Antimalarial activity against chloroquine-sensitive Plasmodium falciparum 3D7 infected in human erythrocytes assessed as reduction in parasitemia after 72 hrs by spectrophotometry; format: functional, organism-based; conditions: 3D7, 72 h
[7] = Permeability of the compound at pH 7.4 after 30 mins by PAMPA; format: ADME; conditions: read-out: permeability
Outline: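 PAMPA at pH 7.4. A 10 mM DMSO stock is diluted into system solution buffer; its UV spectrum serves as reference. Membrane painted with GIT lipid, acceptor chamber holds acceptor solution buffer. Sandwich stirred for 30 min, aqueous boundary layer set to 40. Donor and acceptor UV spectra read at 250–500 nm. Permeability coefficient from the AUCs of reference, donor and acceptor. Single experiment in triplicate.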

HepG2 = assay: Cytotoxicity against human HepG2 cells assessed as intracellular ATP level after 72 hrs by Celltiter-Glo luminescent assay; format: cell-based; conditions: HepG2, 72 h
Plasmodium falciparum [8] = assay: Antimalarial activity against chloroquine-resistant Plasmodium falciparum K1 infected in human erythrocytes assessed as reduction in parasitemia after 72 hrs by spectrophotometry; format: functional, organism-based; conditions: K1, 72 h

SMILES	Ratio EC50 (Plasmodium falciparum [1])	solubility at 18 h [2]	pKa [3]	Ratio EC50 [4]	Ratio EC50 [5]	EC50 (Plasmodium falciparum [6])	Papp at 0.5 h [7]	EC50 (HepG2)	EC50 (Plasmodium falciparum [8])
COc1ccc(F)cc1CNCCCNc1ccnc2cc(-c3cc(C(F)(F)F)cc(C(F)(F)F)c3)ccc12	8.8	32 µM (≈ 17.6 µg/mL)	9.47	9.4	1.1	92 nM	237 ×10⁻⁶ cm/s	870 nM	812 nM
COc1cccc(CNCCCNc2ccnc3cc(-c4ccc(F)cc4)ccc23)c1O	92.8	32 µM (≈ 13.8 µg/mL)	9.47	742.9	8	9 nM	237 ×10⁻⁶ cm/s	6840 nM	854 nM
FC(F)(F)c1cc(-c2ccc3c(NCCCNCc4ccco4)ccnc3c2)cc(C(F)(F)F)c1	3.4	32 µM (≈ 15.8 µg/mL)	9.47	8.5	2.5	285 nM	237 ×10⁻⁶ cm/s	2410 nM	972 nM
COc1ccc(F)cc1CNCCCNc1ccnc2cc(-c3cccc4ccccc34)ccc12	0.9	32 µM (≈ 14.9 µg/mL)	9.47	13.9	15.5	1150 nM	237 ×10⁻⁶ cm/s	16000 nM	1030 nM
COc1cccc(CNCCCNc2ccnc3cc(-c4cccc5ccccc45)ccc23)c1O	33.9	32 µM (≈ 14.8 µg/mL)	9.47	76.3	2.3	33 nM	237 ×10⁻⁶ cm/s	2520 nM	1120 nM
c1coc(CNCCCNc2ccnc3cc(-c4cccc5ccccc45)ccc23)c1	41.2	32 µM (≈ 13 µg/mL)	9.47	178.2	4.3	31 nM	237 ×10⁻⁶ cm/s	5600 nM	1300 nM
COc1ccc(F)cc1CNCCCNc1ccnc2cc(-c3ccc(C(C)(C)C)cc3)ccc12	11	32 µM (≈ 15.1 µg/mL)	9.47	4.3	0.4	144 nM	237 ×10⁻⁶ cm/s	620 nM	1590 nM
COc1cccc(CNCCCNc2ccnc3cc(-c4ccccc4)ccc23)c1O	212.7	32 µM (≈ 13.2 µg/mL)	9.47	353	1.7	9 nM	237 ×10⁻⁶ cm/s	3210 nM	1940 nM
CCC(CC)c1ccc2c(NCCCNCc3cccc(OC)c3O)ccnc2c1	68.3	4.2 µM (≈ 1.71 µg/mL)	9.47	103.3	1.5	4 nM	23 ×10⁻⁶ cm/s	410 nM	273 nM
COc1cccc(CNCCCNc2ccnc3cc(Cc4cc(C)cc(C)c4)ccc23)c1O	160	4.2 µM (≈ 1.91 µg/mL)	9.47	315.8	2	9 nM	23 ×10⁻⁶ cm/s	2680 nM	1360 nM
Cc1cc(C)cc(Cc2ccc3c(NCCCNCc4ccco4)ccnc3c2)c1	77	4.2 µM (≈ 1.68 µg/mL)	9.47	712.1	9.2	9 nM	23 ×10⁻⁶ cm/s	6270 nM	678 nM
